Laboratory results from ChEMBL document CHEMBL3576829, “Design, synthesis and evaluation of scutellarein-O-alkylamines as multifunctional agents for the treatment of Alzheimer's disease” (Eur J Med Chem, 2015).
Calls of active or inactive are those of the source.

How the values were obtained:
Acetylcholinesterase [1] = target: T1, Acetylcholinesterase (Rattus norvegicus, UniProt P37136); experiment: Inhibition of AChE in rat cortex using acetylthiocholine iodide as substrate after 15 mins by Ellman's method
T1 sequence (P37136 whole entry): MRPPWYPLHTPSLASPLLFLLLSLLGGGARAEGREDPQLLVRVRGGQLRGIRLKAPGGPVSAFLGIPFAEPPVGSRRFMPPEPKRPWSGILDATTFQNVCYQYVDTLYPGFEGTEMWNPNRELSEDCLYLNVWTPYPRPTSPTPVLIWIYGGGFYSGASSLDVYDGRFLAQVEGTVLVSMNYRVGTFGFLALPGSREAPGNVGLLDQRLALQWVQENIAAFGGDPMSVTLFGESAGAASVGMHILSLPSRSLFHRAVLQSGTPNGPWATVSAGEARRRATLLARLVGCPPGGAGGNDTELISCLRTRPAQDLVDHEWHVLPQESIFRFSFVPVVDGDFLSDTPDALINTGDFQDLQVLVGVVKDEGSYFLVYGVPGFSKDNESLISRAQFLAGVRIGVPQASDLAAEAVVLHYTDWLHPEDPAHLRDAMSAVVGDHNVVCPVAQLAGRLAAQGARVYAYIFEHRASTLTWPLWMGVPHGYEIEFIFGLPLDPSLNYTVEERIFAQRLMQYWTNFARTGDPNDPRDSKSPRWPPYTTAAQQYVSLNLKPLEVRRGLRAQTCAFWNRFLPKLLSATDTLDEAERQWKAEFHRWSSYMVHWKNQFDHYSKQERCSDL

[2] = Inhibition of BuChE in rat serum using butyrylthiocholine iodide as substrate after 15 mins by Ellman's method; conditions: 0.25 h
Procedure, shortened: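 Rat serum (25%, 10 µL) in 100 µL with 1 mmol/L butyrylthiocholine iodide stock, pH 7.4 phosphate buffer and graded inhibitor levels, 37°C for 15 min; DTNB (0.2%) then added and absorbance read at 405 nm.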

Acetylcholinesterase [3] = target: Acetylcholinesterase (Electrophorus electricus, UniProt O42275); experiment: Inhibition of electric eel AChE using acetylthiocholine iodide as substrate after 15 mins by Ellman's method
Rattus norvegicus = species on record: Rattus norvegicus; experiment: Selectivity index, ratio of IC50 for rat serum BuChE to IC50 for rat cortex AChE
Acetylcholinesterase [4] = target: Acetylcholinesterase (Homo sapiens, UniProt P22303); experiment: Inhibition of AChE in human erythrocytes using acetylthiocholine iodide as substrate after 15 mins by Ellman's method; assay type: cell-based
[5] = Metal chelating activity of the compound assessed as formation of copper-compound complex in methanol solution at 37.5 uM after 30 mins by UV-vis spectrometry; assay type: physicochemical; conditions: 0.5 h
Procedure, shortened: (§1)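 UV absorption (200–500 nm) of compound recorded with or without CuCl2, FeSO4, ZnCl2 or AlCl3 after 30 min incubation at room temperature.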

[6] = Metal chelating activity of the compound assessed as formation of aluminium-compound complex in methanol solution at 37.5 uM after 30 mins by UV-vis spectrometry; assay type: physicochemical; conditions: 0.5 h; procedure, shortened: as §1
[7] = Metal chelating activity of the compound assessed as formation of iron-compound complex in methanol solution at 37.5 uM after 30 mins by UV-vis spectrometry; assay type: physicochemical; conditions: 0.5 h; procedure, shortened: as §1
[8] = Metal chelating activity of the compound assessed as formation of zinc-compound complex in methanol solution at 37.5 uM after 30 mins by UV-vis spectrometry; assay type: physicochemical; conditions: 0.5 h; procedure, shortened: as §1
[9] = Metal chelating activity of the compound assessed as formation of copper-compound complex at ratio of 1:1 in methanol solution at 37.5 uM by molar ratio method; assay type: physicochemical
Procedure, shortened: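 Molar ratio titration: compound in methanol (37.5 μM final) titrated with CuCl2 (Cu2+ 7.5–93.75 μM final). Spectra corrected by numerical subtraction of CuCl2 and compound at matching concentrations; absorbance at 337 nm plotted against mole fraction of compound to give stoichiometry.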

[10] = target: Amyloid-beta precursor protein (Homo sapiens) (UniProt P05067); experiment: Inhibition of self-induced Abeta(1 to 42) (unknown origin) aggregation at 25 uM after 24 hrs by Thioflavin T-based fluorometric assay
Procedure, shortened: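 HFIP-pretreated Aβ1-42 (25 µM final) incubated alone or with test agent (25 µM) in 50 mM phosphate buffer pH 7.4, 37°C for 24 h in sealed wells.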

[11] = target: Amyloid-beta precursor protein (Homo sapiens) (UniProt P05067); experiment: Inhibition of self-induced Abeta(1 to 42) (unknown origin) aggregation at 12.5 uM after 24 hrs by Thioflavin T-based fluorometric assay
[12] = target: Amyloid-beta precursor protein (Homo sapiens) (UniProt P05067); experiment: Inhibition of self-induced Abeta(1 to 42) (unknown origin) aggregation at 50 uM after 24 hrs by Thioflavin T-based fluorometric assay
[13] = target: Amyloid-beta precursor protein (Homo sapiens) (UniProt P05067); experiment: Inhibition of Cu2+-induced amyloid beta (1 to 42) (unknown origin) aggregation at 25 uM after 24 hrs by thioflavin-T based fluorescence assay
Procedure, shortened: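 Aβ1-42 (25 µM final) in HEPES 20 mM, pH 6.6, 150 mM NaCl, exposed to Cu2+ (25 µM final) with or without test agent (25 µM), 37°C for 24 h in sealed wells.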

[14] = target: Amyloid-beta precursor protein (Homo sapiens) (UniProt P05067); experiment: Inhibition of Cu2+-induced amyloid beta (1 to 42) (unknown origin) aggregation at 5 uM after 24 hrs by thioflavin-T based fluorescence assay
Procedure, shortened: (§2)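 Aβ1-42 (25 μM final) plus Cu2+ (25 μM final) in HEPES (20 mM, pH 6.6, 150 mM NaCl), ±compound, incubated 24 h at 37 °C.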

[15] = target: Amyloid-beta precursor protein (Homo sapiens) (UniProt P05067); experiment: Inhibition of Cu2+-induced amyloid beta (1 to 42) (unknown origin) aggregation at 10 uM after 24 hrs by thioflavin-T based fluorescence assay; procedure, shortened: as §2
[16] = target: Amyloid-beta precursor protein (Homo sapiens) (UniProt P05067); experiment: Disaggregation of Cu2+-induced amyloid beta (1 to 42) (unknown origin) at 25 uM after 24 hrs by thioflavin T fluorescence method
Procedure, shortened: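 Aβ1-42 (25 μM final) preincubated with Cu2+ (25 μM final) in HEPES (20 mM, pH 6.6, 150 mM NaCl) at 37 °C for 24 h to form fibrils. Compound (25 μM final) then added for a further 24 h at 37 °C, wells sealed. 5 μM ThT in 50 mM glycine-NaOH pH 8.5 added; ex 446/em 490 nm; triplicate.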

[17] = target: Amyloid-beta precursor protein (Homo sapiens) (UniProt P05067); experiment: Inhibition of Cu2+-induced amyloid beta (1 to 42) (unknown origin) aggregation after 24 hrs by transmission electron microscopy
Procedure, shortened: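 Aβ1-42 (25 μM) diluted in HEPES (20 mM, pH 6.6, 150 mM NaCl) and treated with one equivalent of Cu2+ for 2 min at room temperature, then incubated ±compound for 24 h at 37 °C. Samples on carbon-coated grids for 2 min, washed twice with water, negatively stained 2 min with 2% phosphomolybdic acid, imaged by TEM.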

SH-SY5Y [18] = experiment: Cytotoxicity against human SH-SY5Y cells assessed as cell viability up to 10 uM after 24 hrs by MTT assay; assay type: cell-based
Procedure, shortened: (§3)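 SH-SY5Y human neuronal cells exposed to compound at 1, 10 and 100 μM for 24 h; viability read by MTT assay. Mean ± SEM of three independent experiments.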

SH-SY5Y [19] = experiment: Cytotoxicity against human SH-SY5Y cells assessed as reduction in cell viability at 100 uM after 24 hrs by MTT assay; assay type: cell-based; procedure, shortened: as §3
[20] = Neuroprotective activity against H2O2-induced cell injury in rat PC12 cells assessed as cell viability at 10 uM treated with compound for 24 hrs prior to H2O2 addition for 2 hrs by MTT assay (reference value: 56.1%); assay type: functional; conditions: PC-12, read-out: Activity
[21] = Neuroprotective activity against H2O2-induced cell injury in rat PC12 cells assessed as cell viability at 1 uM treated with compound for 24 hrs prior to H2O2 addition for 2 hrs by MTT assay (reference value: 56.1%); assay type: functional; conditions: PC-12, read-out: Activity
Mus musculus [22] = experiment: Reversal of scopolamine-induced cognitive deficit in Kunming mouse assessed as longer latency time at 6.6 mg/kg, po administered 1 hr before training trial measured at 24 hrs after training trial by passive avoidance test; assay type: functional
Procedure, shortened: (§4)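 Kunming mice, 18–22 g, six weeks old, either sex, n=10 per group. Compound given p.o. 1 h before training; scopolamine 3 mg/kg i.p. 30 min later. Training used a 0.5 mA, 2 s foot shock on stepping down; step-down latency measured 24 h later, 300 s cut-off. Mean ± SEM; one-way ANOVA with t test.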

Mus musculus [23] = experiment: Reversal of scopolamine-induced cognitive deficit in Kunming mouse assessed as longer latency time at 19.8 mg/kg, po administered 1 hr before training trial measured at 24 hrs after training trial by passive avoidance test; assay type: functional; procedure, shortened: as §4
Mus musculus [24] = experiment: Reversal of scopolamine-induced cognitive deficit in Kunming mouse assessed as longer latency time at 0.66 mg/kg, po administered 1 hr before training trial measured at 24 hrs after training trial by passive avoidance test; assay type: functional, organism-based; procedure, shortened: as §4

Amyloid-beta precursor protein (Homo sapiens), sequence (P05067 whole entry): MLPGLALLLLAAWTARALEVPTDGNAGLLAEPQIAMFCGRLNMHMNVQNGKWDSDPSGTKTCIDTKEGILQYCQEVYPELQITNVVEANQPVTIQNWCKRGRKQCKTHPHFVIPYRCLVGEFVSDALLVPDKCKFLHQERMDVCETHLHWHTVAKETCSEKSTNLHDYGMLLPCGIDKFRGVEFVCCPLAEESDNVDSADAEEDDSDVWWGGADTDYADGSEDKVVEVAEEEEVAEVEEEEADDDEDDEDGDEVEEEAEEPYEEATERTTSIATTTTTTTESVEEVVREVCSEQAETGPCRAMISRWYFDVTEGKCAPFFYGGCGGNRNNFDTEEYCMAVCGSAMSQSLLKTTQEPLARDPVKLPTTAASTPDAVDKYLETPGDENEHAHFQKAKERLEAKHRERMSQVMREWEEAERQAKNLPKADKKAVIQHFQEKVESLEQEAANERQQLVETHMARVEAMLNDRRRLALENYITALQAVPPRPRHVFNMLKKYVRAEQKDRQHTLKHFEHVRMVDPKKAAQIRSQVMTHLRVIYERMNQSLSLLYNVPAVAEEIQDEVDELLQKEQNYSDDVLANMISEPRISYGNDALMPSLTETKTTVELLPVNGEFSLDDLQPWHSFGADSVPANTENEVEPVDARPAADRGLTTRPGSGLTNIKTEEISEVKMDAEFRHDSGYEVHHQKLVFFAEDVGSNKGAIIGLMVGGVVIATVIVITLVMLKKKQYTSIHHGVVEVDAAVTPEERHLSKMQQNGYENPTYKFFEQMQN
Acetylcholinesterase (Electrophorus electricus, UniProt O42275), sequence (O42275 whole entry): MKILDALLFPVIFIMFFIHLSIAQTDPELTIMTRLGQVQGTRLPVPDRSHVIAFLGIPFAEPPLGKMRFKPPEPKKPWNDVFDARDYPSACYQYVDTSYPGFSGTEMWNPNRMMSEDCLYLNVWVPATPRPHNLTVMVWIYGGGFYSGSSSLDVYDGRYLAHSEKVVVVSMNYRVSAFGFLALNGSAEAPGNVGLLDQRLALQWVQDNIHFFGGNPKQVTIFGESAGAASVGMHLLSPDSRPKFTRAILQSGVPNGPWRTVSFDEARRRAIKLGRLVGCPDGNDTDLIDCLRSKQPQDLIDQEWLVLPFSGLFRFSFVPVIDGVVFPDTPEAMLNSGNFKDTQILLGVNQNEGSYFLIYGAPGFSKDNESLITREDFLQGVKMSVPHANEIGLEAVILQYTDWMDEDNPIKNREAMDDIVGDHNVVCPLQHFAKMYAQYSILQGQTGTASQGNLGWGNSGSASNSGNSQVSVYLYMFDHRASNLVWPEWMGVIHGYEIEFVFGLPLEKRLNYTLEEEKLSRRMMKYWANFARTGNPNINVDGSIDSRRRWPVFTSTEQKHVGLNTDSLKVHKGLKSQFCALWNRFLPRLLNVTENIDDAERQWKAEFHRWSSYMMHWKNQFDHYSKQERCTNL
Acetylcholinesterase (Homo sapiens, UniProt P22303), sequence (P22303 whole entry): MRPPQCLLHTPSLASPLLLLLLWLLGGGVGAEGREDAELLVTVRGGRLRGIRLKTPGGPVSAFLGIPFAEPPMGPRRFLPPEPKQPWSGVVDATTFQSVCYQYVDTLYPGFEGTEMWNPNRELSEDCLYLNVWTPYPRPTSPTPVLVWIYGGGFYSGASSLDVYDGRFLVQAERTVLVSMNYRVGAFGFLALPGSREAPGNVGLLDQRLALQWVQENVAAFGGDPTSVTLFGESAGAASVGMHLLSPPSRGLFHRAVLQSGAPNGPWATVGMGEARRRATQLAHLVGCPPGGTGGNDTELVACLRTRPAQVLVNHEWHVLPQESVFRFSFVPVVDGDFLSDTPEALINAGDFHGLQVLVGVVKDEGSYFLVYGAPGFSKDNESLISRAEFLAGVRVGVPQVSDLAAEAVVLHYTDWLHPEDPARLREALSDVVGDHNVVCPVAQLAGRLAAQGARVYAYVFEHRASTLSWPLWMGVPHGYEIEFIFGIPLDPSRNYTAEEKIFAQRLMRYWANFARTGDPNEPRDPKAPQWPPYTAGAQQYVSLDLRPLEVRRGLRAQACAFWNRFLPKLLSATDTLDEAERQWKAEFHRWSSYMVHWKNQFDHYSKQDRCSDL

## CCN(CCCCOc1ccc(-c2cc(=O)c3c(O)c(OC)c(OC)cc3o2)cc1)Cc1ccccc1OC
Acetylcholinesterase [1]
  IC50: 620 nM
[2]
  IC50: 62000 nM
Acetylcholinesterase [3]
  IC50: 850 nM
Rattus norvegicus
  Ratio IC50: 100
Acetylcholinesterase [4]
  IC50: 250 nM
[5]
  Activity: Active
[6]
  Activity: Active
[7]
  Activity: Not Active
[8]
  Activity: Not Active
[9]
  Activity: Active
[10]
  inhibition: 69.1%
[11]
  inhibition: 43.5%
[12]
  inhibition: 87.2%
[13]
  inhibition: 85.7%
[14]
  inhibition: 46.5%
[15]
  inhibition: 64.6%
[16]
  inhibition: 81.3%
[17]
  inhibition: Active
SH-SY5Y [18]
  Activity: Non-toxic
SH-SY5Y [19]
  Activity: 80%
[20]
  viability at 10 µM: 75.1%
[21]
  viability at 1 µM: 65.9%
Mus musculus [22]
  Time: 136.2 s
Mus musculus [23]
  Time: 118.2 s
Mus musculus [24]
  Activity: inactive
